Holding throughout (type): functional
Test [1] concerns Candida albicans. Nature of the test: Antifungal activity against Candida albicans CAI4. The method in brief: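 C. albicans CAI4 overnight YPD culture diluted in PBS (~2 × 10⁶ cells/mL) and exposed to a range of compound concentrations in 2% DMSO for 5 h at 37 °C, then CFU counted. Survival is the CFU ratio against the 2% DMSO control. MFC is the lowest concentration giving <0.1% survival.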

Test [2] concerns Candida albicans. Nature of the test: Induction of reactive oxygen species production in Candida albicans assessed as corrected fluorescence value at 100 ug/mL after 3 hrs by fluorescence assay. The procedure, abridged:
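C. albicans grown overnight in YPD at 37 °C and resuspended in PBS. Cells mixed with a 100 µg/mL compound solution in 10% DMSO (DMSO alone as control) and held 1 h at 37 °C. 2',7'-dichlorofluorescin diacetate then added; fluorescence read after 3 h (ex 485/em 525 nm). A compound-plus-probe blank without cells was subtracted to give the corrected value.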

Test [3] deals with Saccharomyces cerevisiae. Briefly: Ratio of MIC for wild type Saccharomyces cerevisiae BY4741 to MIC for VPH2 gene knockout Saccharomyces cerevisiae mutant.
In test [4] the test system is Saccharomyces cerevisiae. Nature of the test: Ratio of MIC for wild type Saccharomyces cerevisiae BY4741 to MIC for VPS15 gene knockout Saccharomyces cerevisiae mutant.
Test [5] deals with Candida albicans. Nature of the test: Antifungal activity against Candida albicans assessed as fungus survival rate at 5 ug/mL in presence of ascorbic acid. The method in brief:
(§1)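 Overnight C. albicans YPD culture diluted in PBS (~2 × 10⁶ cells/mL) and treated with compound in 2% DMSO, with or without 80 mM ascorbic acid, for 5 h at 37 °C. CFU counted, and percentage survival taken against the 2% DMSO control.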

The subject of test [6] is Saccharomyces cerevisiae. Briefly: Antifungal activity against wild type Saccharomyces cerevisiae BY4741 after 48 hrs by microtiter plate method. The conditions noted are these: BY4741, 48 h. The procedure, abridged: (§2)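 Yeast deletion mutants grown in YPD in microtiter wells for 48 h at 30 °C. For the retest, 5 µL fivefold serial dilutions of stationary-phase cultures were spotted on YPD with or without compound, and growth was compared with BY4741 after 48 h at 30 °C.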

The test system of test [7] is Saccharomyces cerevisiae. Nature of the test: Antifungal activity against REG1 gene knockout Saccharomyces cerevisiae mutant after 48 hrs by microtiter plate method. The method in brief:
as §2

Test [8] has as its system Saccharomyces cerevisiae. Nature of the test: Antifungal activity against YKL118W gene knockout Saccharomyces cerevisiae mutant after 48 hrs by microtiter plate method. The method in brief: as §2
Test [9] concerns Saccharomyces cerevisiae. Briefly: Ratio of MIC for wild type Saccharomyces cerevisiae BY4741 to MIC for ADA2 gene knockout Saccharomyces cerevisiae mutant.
The subject of test [10] is Saccharomyces cerevisiae. Briefly: Antifungal activity against AMD1 gene knockout Saccharomyces cerevisiae mutant after 48 hrs by microtiter plate method. The method in brief: as §2
The subject of test [11] is Saccharomyces cerevisiae. Briefly: Antifungal activity against ADA2 gene knockout Saccharomyces cerevisiae mutant after 48 hrs by microtiter plate method. The procedure, abridged:
as §2

For test [12], the system named is Saccharomyces cerevisiae. Briefly: Antifungal activity against SPT7 gene knockout Saccharomyces cerevisiae mutant after 48 hrs by microtiter plate method. The method in brief: as §2
Test [13] has as its system Saccharomyces cerevisiae. Nature of the test: Ratio of MIC for 3,5-dichloro-6-(chloromethyl)-1-phenylpyrazin-2(1H)-one-resistant Saccharomyces cerevisiae mutant to MIC for wild type Saccharomyces cerevisiae BY4741.
The test system of test [14] is Saccharomyces cerevisiae. Nature of the test: Ratio of MIC for wild type Saccharomyces cerevisiae BY4741 to MIC for HTL1 gene knockout Saccharomyces cerevisiae mutant.
The subject of test [15] is Saccharomyces cerevisiae. Briefly: Ratio of MIC for wild type Saccharomyces cerevisiae BY4741 to MIC for REG1 gene knockout Saccharomyces cerevisiae mutant.
Test [16] has as its system Saccharomyces cerevisiae. Briefly: Ratio of MIC for wild type Saccharomyces cerevisiae BY4741 to MIC for CUP5 gene knockout Saccharomyces cerevisiae mutant.
Test [17] concerns Saccharomyces cerevisiae. Briefly: Antifungal activity against VMA7 gene knockout Saccharomyces cerevisiae mutant after 48 hrs by microtiter plate method. The method in brief:
as §2

The test system of test [18] is Saccharomyces cerevisiae. Briefly: Ratio of MIC for wild type Saccharomyces cerevisiae BY4741 to MIC for VMA7 gene knockout Saccharomyces cerevisiae mutant.
Test [19] concerns Saccharomyces cerevisiae. Nature of the test: Ratio of MIC for wild type Saccharomyces cerevisiae BY4741 to MIC for SPT7 gene knockout Saccharomyces cerevisiae mutant.
In test [20] the test system is Candida albicans. Briefly: Antifungal activity against Candida albicans assessed as fungus survival rate at 5 ug/mL in absence of ascorbic acid. The method in brief:
as §1

Test [21] has as its system Saccharomyces cerevisiae. Briefly: Ratio of MIC for wild type Saccharomyces cerevisiae BY4741 to MIC for AMD1 gene knockout Saccharomyces cerevisiae mutant.
Test [22] deals with Saccharomyces cerevisiae. Nature of the test: Antifungal activity against CUP5 gene knockout Saccharomyces cerevisiae mutant after 48 hrs by microtiter plate method. The procedure, abridged: as §2
For test [23], the system named is Saccharomyces cerevisiae. Briefly: Antifungal activity against HTL1 gene knockout Saccharomyces cerevisiae mutant after 48 hrs by microtiter plate method. The procedure, abridged: as §2
For test [24], the system named is Saccharomyces cerevisiae. Nature of the test: Antifungal activity against GET2 gene knockout Saccharomyces cerevisiae mutant after 48 hrs by microtiter plate method. The procedure, abridged:
as §2

Test [25] concerns Saccharomyces cerevisiae. Briefly: Ratio of MIC for wild type Saccharomyces cerevisiae BY4741 to MIC for GET2 gene knockout Saccharomyces cerevisiae mutant.
Test [26] relates to Saccharomyces cerevisiae. Nature of the test: Ratio of MIC for wild type Saccharomyces cerevisiae BY4741 to MIC for YKL118W gene knockout Saccharomyces cerevisiae mutant.
For test [27], the system named is Saccharomyces cerevisiae. Briefly: Antifungal activity against VPS15 gene knockout Saccharomyces cerevisiae mutant after 48 hrs by microtiter plate method. The procedure, abridged:
as §2

Test [28] has as its system Saccharomyces cerevisiae. Briefly: Antifungal activity against 3,5-dichloro-6-(chloromethyl)-1-phenylpyrazin-2(1H)-one-resistant Saccharomyces cerevisiae mutant after 48 hrs by microtiter plate method.
Test [29] has as its system Saccharomyces cerevisiae. Briefly: Antifungal activity against VPH2 gene knockout Saccharomyces cerevisiae mutant after 48 hrs by microtiter plate method. The procedure, abridged: as §2

These results are taken from ChEMBL document CHEMBL1152399, “Synthesis and fungicidal activity of 3,5-dichloropyrazin-2(1H)-one derivatives” (2009).

Converted amounts (≈) assume the structure as drawn.

The MFC is the lowest tested concentration that kills the fungus rather than only halting it. In the case of `COc1ccc(-c2c(Cl)nc(Cl)c(=O)n2-c2ccccc2)cc1`, the MFC in [1] was > 100 µg/mL.
`O=c1c(Cl)nc(Cl)cn1C1CCCCC1`: the MFC in test [1] is > 100 µg/mL. In addition, the Activity in [2] was >500.
Regarding `O=c1c(Cl)nc(Cl)cn1CC1CCCCC1`, in test [1], the MFC came out at 100 µg/mL (≈ 383 µM).
On to `COc1nc(Cl)c(CCl)n(-c2ccccc2)c1=O`, for which, in test [1], the MFC is > 100 µg/mL. Moreover, the Activity in test [2] is recorded as >500.
`O=c1c(Cl)nc(Cl)cn1Cc1ccccc1` returned an MFC in test [1] of 50 µg/mL (≈ 196 µM).
Still for that read-out and setting: the value for `COC(=O)c1ccc(-c2c(Cl)nc(Cl)c(=O)n2-c2ccccc2)cc1` was > 100 µg/mL.
For the compound `COc1ccccc1Cn1c(Cc2ccccc2)c(Cl)nc(Cl)c1=O`, in test [1], the MFC is > 100 µg/mL.
For `COCCn1c(-c2ccccc2)c(Cl)nc(Cl)c1=O`, the MFC in [1] is > 100 µg/mL. Also, the Activity in [2] is listed as >500.
For `COc1cccc(-c2c(Cl)nc(Cl)c(=O)n2C)c1`, in that order: > 100 µg/mL and >500.
For the compound `O=c1c(Cl)nc(Cl)cn1-c1ccccc1`, the MFC in test [1] was found to be 10 µg/mL (≈ 41.5 µM).
In general, MIC refers to the smallest concentration in the dilution series that meets the test's criterion for growth inhibition. With `O=c1c(Cl)nc(Cl)c(CCl)n1-c1ccccc1`, the Ratio in test [3], in test [4], in test [9], in [13], in test [14] and in test [15] was 5 throughout. Also, the Ratio in test [16], in test [18], in [19], in test [21], in [25] and in test [26] was 5 throughout. In test [1], this compound yielded an MFC of 5 µg/mL (≈ 17.3 µM). Moreover, the Activity in test [5] is 64%; in [20], 0.009%. In addition, the MIC came to 2.5 µg/mL (≈ 8.63 µM) in test [6]; 0.5 µg/mL (≈ 1.73 µM) in [7]; 0.5 µg/mL (≈ 1.73 µM) in [8]; 0.5 µg/mL (≈ 1.73 µM) in test [10]; 0.5 µg/mL (≈ 1.73 µM) in [11]; 0.5 µg/mL (≈ 1.73 µM) in [12]. The MIC in test [17] came out at 0.5 µg/mL (≈ 1.73 µM); in [22], 0.5 µg/mL (≈ 1.73 µM); in [23], 0.5 µg/mL (≈ 1.73 µM); in test [24], 0.5 µg/mL (≈ 1.73 µM); in test [27], 0.5 µg/mL (≈ 1.73 µM); in [28], 12.5 µg/mL (≈ 43.2 µM). Besides, 0.5 µg/mL (≈ 1.73 µM) was the least that counted as inhibitory in test [29] (MIC).
On to `COc1ccc(-n2cc(Cl)nc(Cl)c2=O)cc1`, for which the MFC in [1] came to 10 µg/mL (≈ 36.9 µM).
As to `Cc1ccccc1-c1c(Cl)nc(Cl)c(=O)n1-c1ccccc1`, the MFC in test [1] is > 100 µg/mL. Moreover, in test [2], the Activity is listed as >500.
For `O=c1c(-c2ccccc2)nc(Cl)c(CCl)n1-c1ccccc1`, in that order: > 100 µg/mL and >500.
Take `COc1ccc(Cn2cc(Cl)nc(Cl)c2=O)cc1`: the MFC in test [1] was 50 µg/mL (≈ 175 µM).
As for `COc1ccccc1-c1c(Cl)nc(Cl)c(=O)n1-c1ccccc1`, in test [1], the MFC is > 100 µg/mL. Further, in test [2], the Activity is < 100.
Take `Cc1c(Cl)nc(Cl)c(=O)n1-c1ccccc1`: the MFC in [1] is > 100 µg/mL.
The same measure, in the same setting: the value for `COc1ccc(Cn2c(C)c(Cl)nc(Cl)c2=O)cc1` was > 100 µg/mL; that for `O=c1c(Cl)nc(Cl)c(CBr)n1-c1ccccc1` was 5 µg/mL (≈ 15 µM).
Same read-out and setting: the value for `O=c1c(Cl)nc(Cl)cn1CCc1ccccc1` was 50 µg/mL (≈ 186 µM).
Take `Cc1c(Cl)nc(Cl)c(=O)n1Cc1ccccc1`: the MFC in [1] is > 100 µg/mL. For the same compound, the Activity in [2] is reported as >500.
For `COc1ccc(Cn2c(-c3ccc(OC)cc3)c(Cl)nc(Cl)c2=O)cc1`, in that order: > 100 µg/mL and >500.
